Measurements as given in PMC3606642 (Journal of natural products, 2012).
Entries after “also recorded” stand apart in the source; their conditions may differ.

System: heat shock protein 70 (HSP70)
Assay: Western blot analysis of HSP70 expression in U251 cells
Format: cell-based, human
Details: for Stress response (heat shock effect and oxidative stress effect) following treatment: effect abrogated by N-acetyl-cysteine; for HSP70 total cell expression (western blot): 5 μM, 24 h post-treatment
Procedure, shortened: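 U251 glioblastoma cells were grown in DMEM with 10% FBS and 1% penicillin/streptomycin at 37 °C and 5% CO2, plated sub-confluent and grown overnight. They were treated with test compound at 0, 0.1, 0.5, 1 and 5 μM for 24 h. Lysate proteins were quantified, run on SDS–PAGE, transferred to nitrocellulose and probed with anti-HSP70 (1:1000), with actin (1:50,000) as loading control and HRP secondaries (1:5000).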

Row | SMILES | Stress response (heat shock effect and oxidative stress effect) following treatment | HSP70 total cell expression (western blot)
1 | C=C1C(=O)O[C@@H]2C[C@@]1(C)OC[C@H]2[C@H]1CC[C@H]2[C@@H]3C[C@@H](O)[C@@]45C[C@H]4CC(=O)[C@]5(C)[C@H]3CC[C@]12C [Compound 1, (20R,22R,24R)-21,24-epoxy-3α,5α-cyclo-1-oxowitha-25(27)-enolide] | do not exhibit this stress response | –
2 | C=C1C(=O)O[C@@H]2C[C@]1(C)OC[C@H]2[C@H]1CC[C@H]2[C@@H]3C[C@H]4O[C@]45CC=CC(=O)[C@]5(C)[C@H]3CC[C@]12C [Compound 5, withametelin F] | observed | upregulation was observed; also recorded: markedly upregulated
3 | C=C1C(=O)O[C@@H]2C[C@]1(C)OC[C@H]2[C@H]1CC[C@H]2[C@@H]3C[C@@H](O)[C@@]4(O)CC=CC(=O)[C@]4(C)[C@H]3CC[C@]12C [Compound 4, withametelin O] | do not exhibit this stress response | –
4 | C=C1C(=O)O[C@@H]2C[C@]1(C)OC[C@H]2[C@H]1CC[C@H]2[C@@H]3CC=C4CC=CC(=O)[C@]4(C)[C@H]3CC[C@]12C [Compound 3, withametelin] | observed | upregulation was observed; also recorded: markedly upregulated
5 | C=C1C(=O)O[C@@H]2C[C@]1(C)OC[C@H]2[C@H]1CC[C@H]2[C@@H]3CC=C4CC=CC(=O)[C@]4(C)[C@H]3C[C@@H](O)[C@]12C [Compound 2, (20R,22R,24R)-21,24-epoxy-12β-hydroxy-1-oxowitha-2,25,25(27)-trienolide] | observed | upregulation was observed; also recorded: markedly upregulated
